Assay results taken from ChEMBL document CHEMBL1131596, “Novel potent nonpeptide aminopeptidase N inhibitors with a cyclic imide skeleton” (J Med Chem, 1998).

Legend:
Aminopeptidase N = Aminopeptidase N (Homo sapiens, UniProt P15144); test: Inhibitory activity against aminopeptidase N assayed by the L-Ala-MCA method.
Dipeptidyl peptidase 4 = Dipeptidyl peptidase 4 (Homo sapiens, UniProt P27487); test: Inhibitory activity against dipeptidyl peptidase IV (DPP- IV)
How it was run: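 Enzymatic activity was measured in intact cells (DPP-IV as a membrane-associated ecto enzyme) using glycyl-L-proline 4-methylcoumaryl-7-amide (Gly-Pro-AMC) as the substrate.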

Chain of Aminopeptidase N (P15144 whole entry): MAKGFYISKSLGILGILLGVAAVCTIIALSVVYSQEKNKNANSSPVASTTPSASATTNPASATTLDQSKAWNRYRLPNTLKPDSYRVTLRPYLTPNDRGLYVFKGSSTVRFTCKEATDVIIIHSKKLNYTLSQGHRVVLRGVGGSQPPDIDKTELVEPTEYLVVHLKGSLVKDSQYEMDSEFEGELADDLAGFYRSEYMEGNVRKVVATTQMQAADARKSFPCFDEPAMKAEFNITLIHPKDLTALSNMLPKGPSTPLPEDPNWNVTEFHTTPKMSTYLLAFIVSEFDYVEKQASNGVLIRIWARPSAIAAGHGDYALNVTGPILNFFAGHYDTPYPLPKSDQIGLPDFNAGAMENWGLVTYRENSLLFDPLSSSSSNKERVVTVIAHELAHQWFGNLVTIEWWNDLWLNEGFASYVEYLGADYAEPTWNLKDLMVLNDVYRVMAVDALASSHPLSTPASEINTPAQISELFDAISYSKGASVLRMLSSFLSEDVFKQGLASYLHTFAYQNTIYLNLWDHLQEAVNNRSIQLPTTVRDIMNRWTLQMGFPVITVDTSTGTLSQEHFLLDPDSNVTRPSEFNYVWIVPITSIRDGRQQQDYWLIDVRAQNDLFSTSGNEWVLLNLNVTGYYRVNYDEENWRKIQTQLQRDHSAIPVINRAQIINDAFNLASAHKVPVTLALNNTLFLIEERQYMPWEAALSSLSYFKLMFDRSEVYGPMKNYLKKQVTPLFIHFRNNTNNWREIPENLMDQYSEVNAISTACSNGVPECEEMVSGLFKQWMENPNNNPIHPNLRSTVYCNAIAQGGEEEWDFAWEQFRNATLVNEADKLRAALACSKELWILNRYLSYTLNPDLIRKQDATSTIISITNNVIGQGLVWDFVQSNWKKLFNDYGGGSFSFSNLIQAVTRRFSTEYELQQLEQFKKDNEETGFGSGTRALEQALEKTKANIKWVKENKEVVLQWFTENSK
Chain of Dipeptidyl peptidase 4 (P27487 whole entry): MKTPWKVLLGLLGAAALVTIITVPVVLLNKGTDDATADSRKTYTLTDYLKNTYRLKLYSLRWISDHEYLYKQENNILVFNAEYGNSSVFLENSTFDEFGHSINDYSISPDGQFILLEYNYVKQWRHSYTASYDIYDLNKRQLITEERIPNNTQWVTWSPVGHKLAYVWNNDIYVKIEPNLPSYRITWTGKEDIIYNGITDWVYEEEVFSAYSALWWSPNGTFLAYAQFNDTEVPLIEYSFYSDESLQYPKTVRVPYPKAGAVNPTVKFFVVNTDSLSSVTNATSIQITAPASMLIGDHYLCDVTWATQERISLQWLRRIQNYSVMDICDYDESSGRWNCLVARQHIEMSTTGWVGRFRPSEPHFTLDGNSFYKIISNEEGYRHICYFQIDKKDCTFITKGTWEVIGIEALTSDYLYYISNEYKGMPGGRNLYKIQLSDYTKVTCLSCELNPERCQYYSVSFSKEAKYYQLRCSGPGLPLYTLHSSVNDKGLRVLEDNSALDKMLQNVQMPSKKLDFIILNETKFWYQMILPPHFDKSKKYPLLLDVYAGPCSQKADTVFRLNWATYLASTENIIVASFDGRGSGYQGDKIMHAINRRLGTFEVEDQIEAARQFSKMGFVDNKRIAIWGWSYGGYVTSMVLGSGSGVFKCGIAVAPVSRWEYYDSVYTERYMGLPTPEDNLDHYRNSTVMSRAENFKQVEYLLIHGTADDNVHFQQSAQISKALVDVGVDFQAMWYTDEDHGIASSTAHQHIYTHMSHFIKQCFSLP

SMILES | IC50 (Aminopeptidase N) [µM] | IC50 (Dipeptidyl peptidase 4) [µM]
CSc1ccccc1N1C(=O)Cc2ccccc2C1=O | 3.18 | > 353
Cc1cccc(C)c1N1C(=O)c2ccccc2C1=O | > 398 | 
CCc1cccc(CC)c1N1C(=O)c2ccccc2C1=O | 303 | > 358
CC(C)c1ccccc1N1C(=O)Cc2ccccc2C1=O | 194 | > 358
Cc1cccc(C)c1N1C(=O)Cc2ccccc2C1=O | 157 | > 377
O=C([C@@H]1CCCN1)N1CCC[C@H]1B(O)O | > 472 | 86.3
CC(C)c1cccc(C(C)C)c1N1C(=O)c2cccc(O)c2C1=O |  | 43.6
CC(C)c1cccc(C(C)C)c1N1C(=O)Cc2ccccc2C1=O | 10.9 | > 311
Cc1cc(C)cc(N2C(=O)Cc3ccccc3C2=O)c1 | 23.4 | > 377
CC(C)C[C@H](NC(=O)C(O)[C@H](N)Cc1ccccc1)C(=O)O (single isomer, unassigned) [UBENIMEX] |  | > 324
Cc1cccc(C)c1N1C(=O)c2ccc(N)cc2C1=O |  | 87.9
Cc1cccc(C)c1N1C(=O)c2cccc(N)c2C1=O | > 376 | > 376
CCc1cccc(CC)c1N1C(=O)c2ccc([N+](=O)[O-])cc2C1=O | > 308 | > 308
CCCCC[C@H](CC(=O)NO)C(=O)N[C@H](C(=O)N1CCC[C@H]1CO)C(C)C [ACTINONIN] | 0.83 | > 259
O=C1Cc2ccccc2C(=O)N1c1c(Cl)cccc1Cl | 144 | > 327
O=C1Cc2ccccc2C(=O)N1c1ccccc1 | 395 | > 421
CCc1ccccc1N1C(=O)Cc2ccccc2C1=O | 67.1 | > 377

SMILES | IC50 (Aminopeptidase N) [µM] | IC50 (Dipeptidyl peptidase 4) [µM]
CCc1cccc(CC)c1N1C(=O)c2ccc(O)cc2C1=O |  | 43.3
CC(C)c1cccc(C(C)C)c1N1C(=O)c2cccc(N)c2C1=O | 20.8 | 
COc1ccccc1N1C(=O)Cc2ccccc2C1=O | 110 | > 374
CCc1cccc(CC)c1N1C(=O)Cc2ccccc2C1=O |  | > 341
CC(C)c1cccc(C(C)C)c1N1C(=O)c2ccc(N)cc2C1=O |  | 251
Cc1cccc(C)c1N1C(=O)c2cccc(O)c2C1=O | 265 | 
CC(C)c1cccc(C(C)C)c1N1C(=O)c2ccccc2C1=O | > 325 | 
CC(C)c1cccc(C(C)C)c1N1C(=O)c2cccc([N+](=O)[O-])c2C1=O | > 284 | 
Cc1ccc(N2C(=O)Cc3ccccc3C2=O)c(C)c1 | 187 | > 377
CC(C)c1ccc(N2C(=O)Cc3ccccc3C2=O)cc1 | > 358 | > 358
Cc1cccc(N2C(=O)Cc3ccccc3C2=O)c1C | 113 | > 377
CC(C)c1cccc(C(C)C)c1N1C(=O)c2ccc(O)cc2C1=O |  | 65.9
Cc1ccc(C)c(N2C(=O)Cc3ccccc3C2=O)c1 | 60.3 | > 377
CC(C)c1cccc(C(C)C)c1N1C(=O)c2cc3ccccc3cc2C1=O | > 280 | 
Cc1cccc(C)c1N1C(=O)c2ccc(O)cc2C1=O |  | 74.1
CC(C)c1cccc(C(C)C)c1N1C(=O)c2ccc([N+](=O)[O-])cc2C1=O | > 284 | 
